# Assay results reported in PubChem BioAssay.
# Calls of active or inactive are those of the source.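 How the source made its calls, unless noted: active means visual image review flags a hit and inhibition of aggregation exceeds 20%; inconclusive means visual hit but inhibition at or below 20%; inactive means no hit on visual image review.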
# What was measured:
# [1] = inhibitors of TNFa-induced NFkB p65 translocation, primary screen, imaging, HUVEC, MLSMR starter and 10KST1 sets (AID 438;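 active means inhibition above 20% together with a positive visual image hit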;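 further: compound added about 3h40 before a 20 min TNFalpha stimulation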;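 on inhibition: signal is the nuclear over cytoplasmic p65 intensity ratio per well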); conditions: HUVEC TNFa-induced p65 nuclear translocation; cell count: measured here: nuclei count (cytotoxicity indicator), at 2.08 µM; inhibition: at 2 µM, stronger effect = higher value, 0% TNFa-plus-vehicle, 100% no-TNFa wells
# [2] = inhibitors of mutant huntingtin aggregation, primary screen, imaging, exon1htt(103Q)mCFP cells, high-content imaging (AID 483); conditions: exon1htt(103Q)mCFP cell line, aggregate imaging, at 2 µM; inhibition of aggregation: stronger effect = higher value; nuclei count: measured here: cell count, toxicity;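 further: compound exposure lasted 3 days before fixation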;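 on nuclei count: percent of the per-plate median nuclei count of sample wells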
# [3] = inhibitors of E-selectin induction by TNFa, primary screen, imaging, HUVEC, immunofluorescence, MLSMR starter and 10KST1 sets (AID 487;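 active means visually confirmed hit in the image check and inhibition above 20%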;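 on inhibition: signal is fraction of cell area covered by stained E-selectin grains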;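 on nuclei count: 100% = median nuclei count of all wells on the same plate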); conditions: HUVEC TNFalpha-induced E-selectin immunofluorescence imaging, at 2 µM; inhibition: stronger effect = higher value; nuclei count: measured here: cell number, toxicity
# [4] = target: Voltage-gated potassium channel subunit beta-2 (Rattus norvegicus) (UniProt P62483); test: KvBeta enzyme negative modulators, primary screen, biochemical, NADPH fluorescence (AID 622;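 active means fluorescence slope higher than the sample average by over 3 SD, cut at about -0.22 in these data, passing the limit was not always enough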;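 further: slope of raw intensity against log time taken from 70 to 1610 s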); conditions: recombinant KvBeta, 4-cyanobenzaldehyde reduction, at 10 µM, stronger effect = higher value
# [5] = target: Voltage-gated potassium channel subunit beta-2 (Rattus norvegicus) (UniProt P62483); test: KvBeta positive modulators, primary screen, biochemical, NADPH fluorescence (AID 623;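 active means NADPH fluorescence slope more negative than the mean of all samples by about 3 SD, 99.7% confidence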;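 further: fluorescence intensity change per second fitted from 20 to 320 s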); conditions: Recombinant KvBeta, NADPH fluorescence decrease slope, 10 min; at 10 µM; stronger effect = lower value
# [6] = target: Muscarinic acetylcholine receptor M4 (Homo sapiens) (UniProt P08173); test: compounds altering M4/GIRK thallium flux, either direction, primary screen, M4 allosteric agonist project, cell-based, HEK293 M4/GIRK, BTC-AM (AID 625;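 active means fluorescence slope after compound addition differing from the mean of all tested samples at 99.7% confidence, mostly higher but some lower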;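 further: thallium influx through GIRK channels coupled to M4 in HEK293 cells with BTC-AM dye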); conditions: at 10 µM, actives lie on both sides
# Procedure, shortened: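 Material – HEK293 cells with M4 receptor and GIRK channels · Buffer or medium – pH 7.3 thallium assay buffer · Doses – one dose, 10 µM final · Timing – cells overnight at 37 °C, BTC-AM loading 1 h, reads 2 min total · Measured by – kinetic fluorescence with BTC-AM dye · Controls – carbachol and DMSO controls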
# [7] = inhibitors of Sendai virus-induced IRF3 signaling, primary screen, TLR/RLR signaling modifier project, cell-based, Sendai virus stimulus, luciferase, 10K MLSCN set (AID 602276;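 active means inhibition at or above 50% at 10 µM; inactive means inhibition below 50%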;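 further: firefly luciferase from ISG56 promoter only with Renilla not read in this screen; 0% = Sendai virus plus DMSO and 100% = medium plus DMSO without virus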); conditions: HEK293 RL24 IRF3 luciferase reporter, at 10 µM, stronger effect = higher value
# [8] = inhibitors of poly I:C-induced TLR3 signaling, primary screen, cell-based, poly I:C stimulus, luciferase, 10K MLSCN set (AID 602277;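 active means inhibition of the reporter signal at or above 50%; inactive means inhibition below 50%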); conditions: HEK293-TLR3 RL24 IRF3 luciferase reporter, at 10 µM, stronger effect = higher value
# Muscarinic acetylcholine receptor M4 (Homo sapiens), sequence (P08173 whole entry, looked up): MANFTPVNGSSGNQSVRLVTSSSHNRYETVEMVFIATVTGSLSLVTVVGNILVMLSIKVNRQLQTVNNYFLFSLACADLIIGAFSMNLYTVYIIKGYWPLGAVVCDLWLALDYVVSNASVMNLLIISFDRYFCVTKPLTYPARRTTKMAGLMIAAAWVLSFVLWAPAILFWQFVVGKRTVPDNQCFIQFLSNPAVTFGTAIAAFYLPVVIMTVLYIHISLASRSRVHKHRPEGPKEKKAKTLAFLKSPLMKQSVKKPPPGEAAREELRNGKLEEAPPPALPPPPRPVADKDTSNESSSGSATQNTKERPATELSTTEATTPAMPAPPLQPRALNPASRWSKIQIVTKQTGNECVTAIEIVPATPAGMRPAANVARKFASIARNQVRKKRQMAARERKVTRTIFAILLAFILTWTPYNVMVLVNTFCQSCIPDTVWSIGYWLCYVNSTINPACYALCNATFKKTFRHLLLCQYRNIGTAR
# Voltage-gated potassium channel subunit beta-2 (Rattus norvegicus), sequence (P62483 whole entry, looked up): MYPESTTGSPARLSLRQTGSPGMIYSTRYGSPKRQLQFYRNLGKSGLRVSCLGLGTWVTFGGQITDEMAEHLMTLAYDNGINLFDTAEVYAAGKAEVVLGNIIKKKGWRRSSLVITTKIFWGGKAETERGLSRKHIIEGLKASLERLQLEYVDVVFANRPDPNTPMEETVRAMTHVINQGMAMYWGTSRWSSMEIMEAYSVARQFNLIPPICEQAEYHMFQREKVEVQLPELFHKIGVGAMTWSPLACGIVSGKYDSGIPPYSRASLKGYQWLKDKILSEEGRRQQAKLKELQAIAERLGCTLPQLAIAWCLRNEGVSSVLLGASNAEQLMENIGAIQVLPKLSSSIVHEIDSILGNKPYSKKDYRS
SMILES,cell count [1],inhibition [1],inhibition of aggregation [2],nuclei count [2],inhibition [3],nuclei count [3],fluorescence slope [4],NADPH fluorescence slope [5],fluorescence slope [6],inhibition [7],inhibition [8]
COc1ccccc1CN1CC(C(=O)N2CCN(c3ccc(F)cc3)CC2)CC1=O (configuration not stated),400,72.8% (active),-14.7% (inactive),101%,-19.6% (inactive),106%,-0.583 (inactive),-4.4e-05 (inactive),0.00225 (inactive),16.3% (inactive),7.05% (inactive)
Cc1ccc2nsnc2c1S(=O)(=O)N1CCN(Cc2ccc3c(c2)OCO3)CC1,486,-13.1% (inactive),-11.5% (inactive),108%,-9.8% (inactive),83.9%,-0.468 (inactive),-4.9e-05 (inactive),0.00415 (inactive),12.5% (inactive),27.7% (inactive)
CCC(c1nnc(SCC(=O)NCC2CCCO2)n1Cc1ccccc1)N(C)C (configuration not stated),414,-5.7% (inactive),0.8% (inactive),52.5%,-136% (inactive),110%,-0.508 (inactive),-2.1e-05 (inactive),0.00548 (inactive),21% (inactive),25.8% (inactive)
O=C(c1ccc(NS(=O)(=O)c2cccs2)cc1)N1CCCCC1,287,5% (inactive),-0.8% (inactive),74.9%,-31.7% (inactive),96.5%,-0.474 (inactive),-3.6e-05 (inactive),0.00524 (inactive),0.00146% (inactive),-12.6% (inactive)
CN(C(=O)COC(=O)C1CCN(S(=O)(=O)c2cccs2)CC1)C1CCS(=O)(=O)C1 (configuration not stated),385,-2.7% (inactive),6% (inactive),51.8%,-190% (inactive),120%,-0.571 (inactive),-4.2e-05 (inactive),0.00447 (inactive),-5.26% (inactive),1.49% (inactive)
CCCC(=O)Nc1ccccc1NC(=O)CN(C)S(=O)(=O)c1ccc(C)cc1,182,-6.3% (inactive),-6.6% (inactive),81.6%,20.2% (inactive),83.4%,-0.56 (inactive),-3e-05 (inactive),0.00633 (inactive),1.42% (inactive),11.1% (inactive)
Cc1cc(-c2nc3ncccc3o2)ccc1N,306,-8.9% (inactive),23.3% (inactive),102%,-35.5% (inactive),99.8%,-0.0237 (inactive),9.6e-08 (inactive),0.00386 (inactive),-34.7% (inactive),-101% (inactive)
